Data as given in ChEMBL document CHEMBL1153560, “In vitro activities of doripenem and six comparator drugs against 423 aerobic and anaerobic bacterial isolates from infected diabetic foot wounds” (2008).
≈ marks a conversion by molar mass, not a printed value.

Key:
Type in all cases: functional
[1] = system: Corynebacterium aurimucosum; test: Antibacterial activity against Corynebacterium aurimucosum isolated from patient with diabetic foot infection assessed as percent resistant isolates after 48 hrs by broth microdilution method
Procedure, shortened: (§1)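 Isolates subcultured on Trypticase soy blood agar. Broth microdilution in cation-adjusted Mueller-Hinton broth with lysed horse blood, using in-house twofold dilution trays stored at −70°C. Inoculum from overnight colonies at about 5 × 10^5 CFU/ml final. Read after 18 to 24 h at 37°C, up to 48 h for some Corynebacterium strains.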

Corynebacterium striatum = test: Antibacterial activity against Corynebacterium striatum isolated from patient with diabetic foot infection assessed as percent resistant isolates after 48 hrs by broth microdilution method; procedure, shortened: as §1
Corynebacterium accolens [2] = test: Antibacterial activity against Corynebacterium accolens isolated from patient with diabetic foot infection assessed as percent resistant isolates after 48 hrs by broth microdilution method; procedure, shortened: as §1
Corynebacterium simulans = test: Antibacterial activity against Corynebacterium simulans isolated from patient with diabetic foot infection assessed as percent resistant isolates after 48 hrs by broth microdilution method; procedure, shortened: as §1
[3] = system: Staphylococcus epidermidis; test: Antibacterial activity against Staphylococcus epidermidis isolated from patient with diabetic foot infection after 18 to 24 hrs by broth microdilution method
Procedure, shortened: (§2)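 Isolates were subcultured on Trypticase soy blood agar and tested by broth microdilution in cation-adjusted Mueller-Hinton broth. In-house trays of twofold drug dilutions were stored at −70°C. Overnight colonies gave a final inoculum of about 5 × 10^5 CFU/ml. Plates were read after 18 to 24 h at 37°C.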

[4] = system: Staphylococcus lugdunensis; test: Antibacterial activity against Staphylococcus lugdunensis isolated from patient with diabetic foot infection after 18 to 24 hrs by broth microdilution method
Procedure, shortened: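 Subcultured on Trypticase soy blood agar, then broth microdilution in cation-adjusted Mueller-Hinton broth. Trays were made in-house with serial twofold drug dilutions and stored at −70°C. Inoculum was colonies from overnight growth, final approximately 5 × 10^5 CFU/ml. MIC was read after 18 to 24 h at 37°C. QC strains: S. aureus ATCC 29213 and E. coli ATCC 25922.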

Streptococcus agalactiae [5] = test: Antibacterial activity against Streptococcus agalactiae isolated from patient with diabetic foot infection after 18 to 24 hrs by broth microdilution method
Procedure, shortened: (§3)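 Streptococcal isolates were subcultured on Trypticase soy blood agar. Broth microdilution used cation-adjusted Mueller-Hinton broth with lysed horse blood, in in-house trays of serial twofold drug dilutions stored at −70°C. Overnight colonies were suspended to a final inoculum of approximately 5 × 10^5 CFU/ml. MIC was read after 18 to 24 h incubation at 37°C.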

[6] = system: Streptococcus dysgalactiae subsp. equisimilis; test: Antibacterial activity against Streptococcus dysgalactiae subsp. equisimilis isolated from patient with diabetic foot infection after 18 to 24 hrs by broth microdilution method; procedure, shortened: as §3
Corynebacterium xerosis [7] = test: Antibacterial activity against Corynebacterium xerosis isolated from patient with diabetic foot infection assessed as percent resistant isolates after 48 hrs by broth microdilution method; procedure, shortened: as §1
Staphylococcus aureus = test: Antibacterial activity against methicillin-sensitive Staphylococcus aureus isolated from patient with diabetic foot infection assessed as percent resistant isolates after 18 to 24 hrs by broth microdilution method
Procedure, shortened: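 Isolates grown on Trypticase soy blood agar, then tested by broth microdilution in unsupplemented cation-adjusted Mueller-Hinton broth. In-house trays held serial twofold drug dilutions and were stored at −70°C. Overnight colonies were suspended to a final inoculum near 5 × 10^5 CFU/ml, and trays read after 18–24 h at 37°C. QC strains: S. aureus ATCC 29213, E. coli ATCC 25922.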

[8] = system: Staphylococcus epidermidis; test: Antibacterial activity against Staphylococcus epidermidis isolated from patient with diabetic foot infection assessed as percent resistant isolates after 18 to 24 hrs by broth microdilution method
Procedure, shortened: (§4)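 Aerobes subcultured on Trypticase soy blood agar, then broth microdilution in cation-adjusted Mueller-Hinton broth. Trays prepared in-house with twofold dilutions and stored at −70°C. Overnight colonies suspended to about 5 × 10^5 CFU/ml final. Read after 18 to 24 h at 37°C. QC strains included S. aureus ATCC 29213 and E. coli ATCC 25922.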

[9] = system: Staphylococcus haemolyticus; test: Antibacterial activity against Staphylococcus haemolyticus isolated from patient with diabetic foot infection assessed as percent resistant isolates after 18 to 24 hrs by broth microdilution method
[10] = system: Staphylococcus lugdunensis; test: Antibacterial activity against Staphylococcus lugdunensis isolated from patient with diabetic foot infection assessed as percent resistant isolates after 18 to 24 hrs by broth microdilution method; procedure, shortened: as §4
Streptococcus agalactiae [11] = test: Antibacterial activity against Streptococcus agalactiae isolated from patient with diabetic foot infection assessed as percent resistant isolates after 18 to 24 hrs by broth microdilution method
Procedure, shortened: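 Streptococci subcultured on Trypticase soy blood agar and tested by broth microdilution in cation-adjusted Mueller-Hinton broth with lysed horse blood. In-house twofold dilution trays stored at −70°C. About 5 × 10^5 CFU/ml final inoculum from overnight colonies. Read after 18 to 24 h at 37°C.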

[12] = system: Corynebacterium aurimucosum; test: Antibacterial activity against Corynebacterium aurimucosum isolated from patient with diabetic foot infection after 48 hrs by broth microdilution method
Procedure, shortened: (§5)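 Isolates were subcultured on Trypticase soy blood agar. Broth microdilution used cation-adjusted Mueller-Hinton broth with lysed horse blood, in-house trays of twofold drug dilutions stored at −70°C. Colonies from overnight growth gave a final inoculum of about 5 × 10^5 CFU/ml. Trays were read after 18 to 24 h at 37°C, up to 48 h for some strains.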

Corynebacterium accolens [13] = test: Antibacterial activity against Corynebacterium accolens isolated from patient with diabetic foot infection after 48 hrs by broth microdilution method; procedure, shortened: as §5
Corynebacterium xerosis [14] = test: Antibacterial activity against Corynebacterium xerosis isolated from patient with diabetic foot infection after 48 hrs by broth microdilution method; procedure, shortened: as §5
Klebsiella aerogenes [15] = test: Antibacterial activity against Enterobacter aerogenes isolated from patient with diabetic foot infection assessed as percent resistant isolates after 18 to 24 hrs by broth microdilution method; procedure, shortened: as §4
Pseudomonas aeruginosa [16] = test: Antibacterial activity against Pseudomonas aeruginosa isolated from patient with diabetic foot infection assessed as percent resistant isolates after 18 to 24 hrs by broth microdilution method; procedure, shortened: as §4
Klebsiella aerogenes [17] = test: Antibacterial activity against Enterobacter aerogenes isolated from patient with diabetic foot infection after 18 to 24 hrs by broth microdilution method; procedure, shortened: as §2
Enterobacter cloacae = test: Antibacterial activity against Enterobacter cloacae isolated from patient with diabetic foot infection after 18 to 24 hrs by broth microdilution method; procedure, shortened: as §2
Klebsiella oxytoca = test: Antibacterial activity against Klebsiella oxytoca isolated from patient with diabetic foot infection after 18 to 24 hrs by broth microdilution method; procedure, shortened: as §2
Klebsiella pneumoniae = test: Antibacterial activity against Klebsiella pneumoniae isolated from patient with diabetic foot infection after 18 to 24 hrs by broth microdilution method; procedure, shortened: as §2
Proteus vulgaris = test: Antibacterial activity against Proteus vulgaris isolated from patient with diabetic foot infection after 18 to 24 hrs by broth microdilution method; procedure, shortened: as §2
Providencia rettgeri = test: Antibacterial activity against Proteus rettgeri isolated from patient with diabetic foot infection after 18 to 24 hrs by broth microdilution method; procedure, shortened: as §2
Pseudomonas aeruginosa [18] = test: Antibacterial activity against Pseudomonas aeruginosa isolated from patient with diabetic foot infection after 18 to 24 hrs by broth microdilution method; procedure, shortened: as §2

Row | Compound | MIC50 [3] [µg/mL] | MIC90 [3] [µg/mL] | MIC50 [4] [µg/mL] | MIC90 [4] [µg/mL] | MIC50 (Streptococcus agalactiae [5]) [µg/mL] | MIC90 (Streptococcus agalactiae [5]) [µg/mL] | MIC50 [6] [µg/mL] | MIC90 [6] [µg/mL] | Activity (Staphylococcus aureus) [%] | Activity [8] [%] | Activity [9] [%] | Activity [10] [%] | Activity (Streptococcus agalactiae [11]) [%] | MIC50 [12] [µg/mL] | MIC90 [12] [µg/mL] | MIC50 (Corynebacterium accolens [13]) [µg/mL] | MIC90 (Corynebacterium accolens [13]) [µg/mL] | MIC50 (Corynebacterium xerosis [14]) [µg/mL] | MIC90 (Corynebacterium xerosis [14]) [µg/mL] | further results
1 | CCC[C@@H]1C[C@@H](C(=O)N[C@@H]([C@H]2O[C@H](SC)[C@H](O)[C@@H](O)[C@H]2O)[C@H](C)Cl)N(C)C1 [CLINDAMYCIN] | 0.25 (≈ 0.588 µM) | > 64 | 0.125 (≈ 0.294 µM) | > 64 | 0.125 (≈ 0.294 µM) | > 64 | 0.125 (≈ 0.294 µM) | > 64 | 0 | 33 | 13 | 13 | 33 | > 64 | > 64 | 2 (≈ 4.71 µM) | > 64 | 2 (≈ 4.71 µM) | > 64 | Activity [1]: 100%; Activity (Corynebacterium striatum): 78%; Activity (Corynebacterium accolens [2]): 78%; Activity (Corynebacterium simulans): 78%; Activity (Corynebacterium xerosis [7]): 78%
2 | C[C@@H](O)[C@H]1C(=O)N2C(C(=O)O)=C(S[C@@H]3CN[C@H](CNS(N)(=O)=O)C3)[C@H](C)[C@H]12 [DORIPENEM] | 0.25 (≈ 0.595 µM) | 2 (≈ 4.76 µM) | 0.125 (≈ 0.297 µM) | 0.125 (≈ 0.297 µM) | ≤ 0.015 | 0.03 (≈ 0.0713 µM) | ≤ 0.015 | ≤ 0.015 | 0 | 67 | 73 | 0 | 0 | 1 (≈ 2.38 µM) | 8 (≈ 19 µM) | 0.125 (≈ 0.297 µM) | 0.25 (≈ 0.595 µM) | 0.125 (≈ 0.297 µM) | 0.25 (≈ 0.595 µM) | Activity (Klebsiella aerogenes [15]): 0%; Activity (Pseudomonas aeruginosa [16]): 7%; MIC50 (Klebsiella aerogenes [17]): 0.06 µg/mL (≈ 0.143 µM); MIC90 (Klebsiella aerogenes [17]): 0.25 µg/mL (≈ 0.595 µM); MIC50 (Enterobacter cloacae): 0.06 µg/mL (≈ 0.143 µM); MIC90 (Enterobacter cloacae): 0.25 µg/mL (≈ 0.595 µM); MIC50 (Klebsiella oxytoca): 0.06 µg/mL (≈ 0.143 µM); MIC90 (Klebsiella oxytoca): 0.125 µg/mL (≈ 0.297 µM); MIC50 (Klebsiella pneumoniae): 0.06 µg/mL (≈ 0.143 µM); MIC90 (Klebsiella pneumoniae): 0.125 µg/mL (≈ 0.297 µM); MIC50 (Proteus vulgaris): 0.125 µg/mL (≈ 0.297 µM); MIC90 (Proteus vulgaris): 0.25 µg/mL (≈ 0.595 µM); MIC50 (Providencia rettgeri): 0.125 µg/mL (≈ 0.297 µM); MIC90 (Providencia rettgeri): 0.25 µg/mL (≈ 0.595 µM); MIC50 (Pseudomonas aeruginosa [18]): 0.25 µg/mL (≈ 0.595 µM); MIC90 (Pseudomonas aeruginosa [18]): 2 µg/mL (≈ 4.76 µM)
